Converted amounts (≈) assume the structure as drawn. Like-named read-outs stand apart in the source and are kept apart here.
Columns and labels:
[1] = system: P. falciparum HB3 (chloroquine-sensitive); assay: Image-based merozoite egress and invasion assay; format: cell-based, Plasmodium falciparum; conditions: for effect on merozoite egress and invasion: exposed at 42 hpi (schizont stage) for 24 h, 10 μM per method; for parasite phenotype in sample micrographs: 1 μM at 42 hpi for 24 h (Fig. 4 legend)
In short: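 Sorbitol-synchronized HB3 at 1.5% hematocrit and 5% parasitemia, exposed at 42 hpi for 24 h alongside GlcNAc, E-64 and artemisinin references. Stained with WGA-Alexa Fluor 488 and Mitotracker Red CMXRos (1 nM each, 37 °C, 20 min), then fixed in 4% paraformaldehyde with DAPI. Five fields per well imaged at 405/488/635 nm (40× objective) with automated detection of parasitized erythrocytes.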

β-hematin formation = assay: β-Hematin formation assay; format: biochemical; conditions: 100 μM; for %Inhibition of β-hematin formation: average of two separate experiments
In short: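 Compound added with water, acetone and Nonidet P-40, then hematin-DMSO suspension; incubated 6 h at 37 °C with shaking. β-Hematin measured by pyridine ferrochrome method: 5% v/v final pyridine (from water/20% acetone/HEPES/50% pyridine solution), 10 min under the same conditions, absorbance at 405 nm. Chloroquine and 8-hydroxyquinoline run as references.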

[2] = system: P. falciparum Dd2 (chloroquine-resistant); assay: SYBR green I-based parasite viability assay, Dd2 strain; format: cell-based, Plasmodium falciparum; conditions: for EC50: Plasmodium falciparum, DD2, 72 h
In short: (§1)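 Parasites grown in human A+ erythrocytes in RPMI 1640 (25 mM HEPES pH 7.4, 26 mM NaHCO3, 2% dextrose, hypoxanthine, gentamycin, 0.5% Albumax II), 37 °C, 5% CO2. Compound DMSO dilutions (<0.125% DMSO) at 1% parasitemia, 2% hematocrit; chloroquine baseline. After 72 h: frozen at −80 °C, thawed, lysed with saponin/Triton/EDTA buffer containing 0.01% SYBR Green I, 30 min dark at 37 °C; fluorescence read at 485/530 nm. EC50 from 3 experiments × 3 replicates (±SD).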

[3] = system: P. falciparum 3D7 (chloroquine-sensitive); assay: SYBR green I-based parasite viability assay, 3D7 strain; format: cell-based; conditions: Plasmodium falciparum, 3D7, 72 h
In short: as §1

[4] = system: HepG2 human hepatocyte cells; assay: MTS cytotoxicity assay; format: cell-based; conditions: for EC50: Homo sapiens
In short: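 HepG2 seeded at 2500 cells/well in 384-well plates with compound dilutions, 48 h at 37 °C, 5% CO2. MTS reagent added for a further 3 h; absorbance read at 490 nm. EC50 from 3 independent experiments, each in triplicate (±SD).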

[5] = Aqueous solubility at pH 7.4, UV-visible absorption based method; format: physicochemical; conditions: aqueous solution at pH 7.4, pH 7.4, aqueous buffer
Microsomal stability = format: in vitro ADME; conditions: mouse, liver microsomes
P. falciparum Dd2 [6] = assay: Stage specificity, Giemsa-stained thin smears of synchronized cultures; format: cell-based, Plasmodium falciparum
P. falciparum Dd2 [7] = assay: Stage specificity, YOYO-1 flow cytometry of synchronized cultures; format: cell-based, Plasmodium falciparum; conditions: treated at ring stage (6 hpi), 5× EC50; monitored every 12 h
In short: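 Aliquots taken every 12 h over 48 h. Samples fixed in 0.04% glutaraldehyde/PBS, permeabilized with 0.25% Triton X-100, RNase-treated and stained with YOYO-1. Flow cytometry at 488 nm excitation with a 530/30 filter; DNA content plotted against cell count.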

P. falciparum = assay: Parasitemia after treatment at late schizont/segmenter stage; format: cell-based, Plasmodium falciparum; conditions: 5× EC50, 24 h; compared to control cultures
P. berghei ANKA = assay: Peters' four-day test, murine malaria model; format: in vivo, Plasmodium berghei in balb/c mice; conditions: 100 mg/kg twice daily oral
[8] = system: P. berghei ANKA expressing luciferase; assay: Elimination of existing infection, luciferase IVIS imaging; format: in vivo, Plasmodium berghei in Swiss Webster mice; conditions: 100 mg/kg once daily oral, started 72 h post-infection; Swiss Webster mice
In short: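 Swiss Webster mice infected with 10^4 luciferase-expressing P. berghei ANKA on day 0 and grouped at 72 h (n = 5/group). Oral gavage once daily for 5 days: test compound 100 mg/kg, chloroquine 40 mg/kg, or vehicle (2% methylcellulose, 0.5% Tween80). On day 7, D-luciferin 150 mg/kg injected; signal detected and quantified by IVIS.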

[9] = HepG2, 48 h, read-out: HepG2 EC50

CC(C)C[C@H](NC(=O)[C@H]1O[C@@H]1C(=O)O)C(=O)NCCCCN=C(N)N (relative stereo) [Compound E-64, L-trans-epoxysuccinyl-leucylamido-(4-guanidino)butane]
effect on merozoite egress and invasion [1]: completely blocks egress

Oc1cccc2cccnc12 [8-Hydroxyquinoline]
%Inhibition of β-hematin formation (β-hematin formation): 6 ± 0.42%

CCN(CC)CCCC(C)Nc1ccnc2cc(Cl)ccc12 (stereo not shown) [Chloroquine, reference compound]
EC50 fold higher in Dd2 compared to 3D7 ([2]; Dd2 versus 3D7): 15 fold
EC50 ([2]; read-out: Dd2 EC50): 172 nM
EC50 ([3]; read-out: 3D7 EC50): 11 ± 2 nM
EC50 [4, 9]: > 20 µM
inhibition of β-hematin formation, in words (β-hematin formation): complete inhibition
%Inhibition of β-hematin formation (β-hematin formation): 100 ± 1.78%

COc1ccc2nc(/C=C/c3ccccc3)cc(NCCCN(C)C)c2c1 [Compound 8]
EC50 ([2]; read-out: Dd2 EC50): 323 ± 40 nM
EC50 ([3]; read-out: 3D7 EC50): 302 ± 10 nM
EC50 [4, 9]: 19.9 ± 0.04 µM

COc1ccc2nc(/C=C/c3ccc(F)cc3)cc(NCCCN(C)C)c2c1 [Compound 9]
EC50 ([2]; read-out: Dd2 EC50): 137 ± 50 nM
EC50 ([3]; read-out: 3D7 EC50): 299 ± 40 nM
EC50 [4, 9]: 12.6 ± 0.01 µM

COc1ccc2nc(/C=C/c3ccc(C(F)(F)F)cc3)cc(NCCCN(C)C)c2c1 [Compound 10]
EC50 ([2]; read-out: Dd2 EC50): 726 ± 40 nM
EC50 ([3]; read-out: 3D7 EC50): 605 ± 40 nM
EC50 [4, 9]: > 20 µM

COC(=O)c1ccc(/C=C/c2cc(NCCCN(C)C)c3cc(OC)ccc3n2)cc1 [Compound 11]
EC50 ([2]; read-out: Dd2 EC50): 138 ± 60 nM
EC50 ([3]; read-out: 3D7 EC50): 294 ± 60 nM
EC50 [4, 9]: 14.9 ± 0.03 µM

COc1ccc2nc(/C=C/c3ccc([N+](=O)[O-])cc3)cc(NCCCN(C)C)c2c1 [Compound 12]
EC50 ([2]; read-out: Dd2 EC50): 57 ± 30 nM
EC50 ([3]; read-out: 3D7 EC50): 197 ± 20 nM
EC50 [4, 9]: 15.3 ± 0.05 µM

COc1ccc2nc(/C=C/c3ccccc3)cc(NCCCN3CCOCC3)c2c1 [Compound 13]
EC50 ([2]; read-out: Dd2 EC50): 303 ± 40 nM
EC50 ([3]; read-out: 3D7 EC50): 373 ± 30 nM
EC50 [4, 9]: 18 ± 0.04 µM

COc1ccc2nc(/C=C/c3ccc(F)cc3)cc(NCCCN3CCOCC3)c2c1 [Compound 14]
EC50 ([2]; read-out: Dd2 EC50): 208 ± 40 nM
EC50 ([3]; read-out: 3D7 EC50): 310 ± 20 nM
EC50 [4, 9]: 13.6 ± 0.05 µM

COc1ccc2nc(/C=C/c3ccc(C(F)(F)F)cc3)cc(NCCCN3CCOCC3)c2c1 [Compound 15]
EC50 ([2]; read-out: Dd2 EC50): 735 ± 60 nM
EC50 ([3]; read-out: 3D7 EC50): 599 ± 30 nM
EC50 [4, 9]: > 20 µM

COC(=O)c1ccc(/C=C/c2cc(NCCCN3CCOCC3)c3cc(OC)ccc3n2)cc1 [Compound 16]
EC50 ([2]; read-out: Dd2 EC50): 471 ± 80 nM
EC50 ([3]; read-out: 3D7 EC50): 322 ± 40 nM
EC50 [4, 9]: 12.8 ± 0.02 µM

COc1ccc2nc(/C=C/c3ccc([N+](=O)[O-])cc3)cc(NCCCN3CCOCC3)c2c1 [Compound 17]
EC50 ([2]; read-out: Dd2 EC50): 123 ± 50 nM
EC50 ([3]; read-out: 3D7 EC50): 193 ± 50 nM
EC50 [4, 9]: 15.7 ± 0.07 µM

CC(=O)N[C@@H]1[C@@H](O)[C@H](O)[C@@H](CO)O[C@H]1O [N-acetylglucosamine]
parasite phenotype in sample micrographs [1]: accumulation of extracellular merozoites
effect on merozoite egress and invasion [1]: blocks invasion

CCN(CC)CCCC(C)Nc1cc(/C=C/c2ccc([N+](=O)[O-])cc2)nc2ccc(OC)cc12 (stereo not shown) [UCF 501, 4-Nitro styrylquinoline (NSQ)]
EC50 ([2]; read-out: EC50 Dd2): 67 ± 8 nM
EC50 ([3]; read-out: EC50 3D7): 119 ± 3 nM
selectivity ([4]; HepG2 EC50 versus Dd2 EC50): 192
EC50 ([4]; HepG2, 48 h, read-out: EC50 HepG2): 12.92 ± 0.07 µM
EC50 ([4]; HepG2, read-out: EC50 in HepG2 cells): 12.9 µM
solubility [5]: 290 µg/mL (≈ 626 µM)
remaining at 1 h (Microsomal stability): 47.8%
half-life (Microsomal stability; Microsomal stability t1/2, mouse liver microsomes): 56.2 min
inhibition of β-hematin formation, in words (β-hematin formation): totally inactive
%Inhibition of β-hematin formation (β-hematin formation): 0 ± 0.07%
ring-infected erythrocytes after exposure at 42 hpi (P. falciparum Dd2 [6]; 5× EC50, compared to untreated controls): scarcely seen
blocking merozoite egress (P. falciparum Dd2 [6]; 5× EC50, treated at 42 hpi): inactive
time to phenotypically observable developmental changes (P. falciparum Dd2 [6]; after treatment, all stages of the intraerythrocytic lifecycle): ≤ 12 h
intraerythrocytic maturation by flow cytometry (P. falciparum Dd2 [7]): maturation is blocked
parasite phenotype in sample micrographs [1]: accumulation of extracellular merozoites
effect on merozoite egress and invasion [1]: blocks invasion
culture parasitemia after exposure at 42 hpi (P. falciparum): significant reduction
mice cured of malaria infection (P. berghei ANKA; 4 days, Balb/c mice, no infection up to day 30): 4/5
parasitemia in the one animal not cured, day 22 (P. berghei ANKA; day 22): 0.2%
parasitemia in the one animal not cured, day 27 (P. berghei ANKA; day 27, euthanized): 40%
luciferase expressing parasite burden, delayed treatment [8]: almost cleared

C[C@@H]1CC[C@H]2[C@@H](C)C(=O)O[C@@H]3O[C@@]4(C)CC[C@@H]1[C@]32OO4 [artemisinin, reference compound]
intraerythrocytic maturation by flow cytometry (P. falciparum Dd2 [7]): maturation is blocked
effect on merozoite egress and invasion [1]: no effect on invasion
culture parasitemia after exposure at 42 hpi (P. falciparum): does not cause similar marked reduction

Reference: PMC5350499 (International Journal for Parasitology: Drugs and Drug …, 2017)
